Test results taken from publication PMC6624389 (British Journal of Clinical Pharmacology, 2019).
One block for each molecule: values may come before it.

Key:
[1] = test system: T2DM patients; conditions: T2DM patients with mean FPG 8–9 mmol/L (144–162 mg/dL); cited from earlier work
[2] = Simulation of steady-state AUC24h using post-hoc CL/F from the final PopPK model; design: species or system human
Procedure, shortened: (§1)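 Steady state was simulated for 887 Japanese T2DM patients at 12.5, 25, 50 and 100 mg once daily. AUC24h came from individual post-hoc CL/F of the final PopPK model, and ΔUGE24h came from the final PK/PD model. The 50 mg regimen was also summarized by eGFR class (≥90, 60 to <90, 30 to <60 mL/min/1.73 m2). Results are given as median and 2.5th–97.5th percentiles.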

[3] = test system: Japanese patients with T2DM; assay: Simulation of steady-state ΔUGE24h by the final PK/PD model; design: species or system human; conditions: 50 mg once daily
Procedure, shortened: as §1

[4] = test system: T2DM patients with moderate renal impairment; conditions: cited from earlier work
[5] = test system: T2DM patients; conditions: once daily 12.5, 25, 50 and 100 mg, 12 weeks; cited from earlier work
[6] = Population PK model; assay type: in vivo, human
Procedure, shortened: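 The prior model was built from 534 plasma concentrations in 43 T2DM patients sampled serially after oral dosing. It was a 2-compartment model with first-order absorption (ADVAN4/TRANS4), log-normal interindividual variability and proportional residual error, fitted by FOCE with interaction. It served via $PRIOR to fit trough concentrations from four later studies. Covariates on CL/F were tested stepwise. Plasma drug was measured by LC–MS/MS (LLOQ 1 ng/mL).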

[7] = test system: Japanese healthy subjects and patients with T2DM; assay: Phase I and clinical pharmacology studies; assay type: in vivo, human
Procedure, shortened: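 Oral dosing in three studies. Healthy subjects received single fasted doses of 1–300 mg, or 20–100 mg daily after a standardized meal. T2DM patients received 50 or 100 mg daily for 14 days. A single 50 mg dose was given to T2DM patients grouped by eGFR. Urine was collected for 24 h predose and in postdose intervals, and UGE24h was calculated. Pooled data from 137 subjects were plotted against FPG and AUC24h.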

[8] = cited from earlier work
[9] = test system: Japanese healthy subjects and patients with T2DM; conditions: phase I and clinical pharmacology studies; cited from earlier work
[10] = test system: Japanese patients with T2DM; conditions: once daily 50 mg for 16 weeks; cited from earlier work
[11] = cited from earlier work; remark: listed apart in the source
[12] = test system: Japanese healthy subjects and patients with T2DM; assay: PK/PD maximum effect; assay type: in vivo, human
Procedure, shortened: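 Emax model fitted in NONMEM (FOCE with interaction) to pooled healthy-subject and T2DM data from three studies. AUC24h came from noncompartmental analysis, and UGE24h was taken over matching intervals. Emax was modelled as dependent on FAC (FPG × GFR) up to a threshold of 18 000 and constant above it. There was no interindividual variability, and residual error was additive plus proportional. Covariates were added stepwise (P < .05) and removed backward (P < .001), and the model was bootstrapped.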

[13] = cited from earlier work; remark: listed apart in the source

SMILES: OC[C@H]1O[C@@H](c2ccc(Cl)c(Cc3ccc(O[C@H]4CCOC4)cc3)c2)[C@H](O)[C@@H](O)[C@@H]1O [empagliflozin]
- Emax [1]: 120 g/24 h

- higher exposure in moderate renal impairment patients with T2DM ([2]; descriptive comparison of assessed AUC and simulation by final PopPK model): about 20%
- change in exposure caused by covariates other than GFR (BSA, TPRO, TBIL) ([2]; final PopPK model): ≤ 10%
- increase in AUC24h, moderate renal impairment compared to normal renal function ([2]; simulation, 50 mg once daily, T2DM patients): 1.17 fold
- Interindividual variability of CL/F ([6]; base model, before covariates): 26.8%
- Interindividual variability ω^2: CL ([6]; final PopPK model): 0.0533
- Vd/F ([6]; human, plasma, oral): 39.4 L
- first order absorption rate constant Ka ([6]; population mean, T2DM patients): 6.38 h⁻¹
- oral clearance CL/F ([6]; population mean, T2DM patients): 9.47 L/h
SMILES: OC[C@H]1O[C@@H](c2ccc(F)c(Cc3cc4ccccc4s3)c2)[C@H](O)[C@@H](O)[C@@H]1O [ipragliflozin]
- change in ΔUGE24h, moderate renal impairment compared to normal renal function [3]: 0.76 fold
- antidiabetic effect [4]: weaker antidiabetic effect
- fasting plasma glucose (FPG) and HbA1c levels [5]: dose‐dependent decreases
- effects on UGE at low doses ([7]; 1 and 3 mg single dose, healthy subjects, Study A): no significant effects
- UGE after single and multiple doses ([7]; healthy subjects and T2DM patients, exploratory assessment): dose‐dependent increase
- urinary excretion ratio of unchanged ipragliflozin [8]: approximately 1%
- exposure versus dose [9]: increase dose‐dependently
- tolerability [9]: consistently well tolerated
- urinary glucose excretion (UGE) versus dose [9]: increase dose‐dependently
- decreasing FPG and HbA1c levels versus placebo [10]: superior to a placebo
- tolerability [10]: well tolerated
- protein binding ex vivo [11]: ~ 96%
- glucose excretion effect versus dose ([12]; above 50 mg daily dose, suggested by PK/PD model): almost reaches the maximum level
- Emax of ΔUGE24h: FAC > 18 000 ([12]; population mean, constant above FAC threshold): 107 g/24 h
- Emax of ΔUGE24h: FAC ≤ 18 000 ([12]; population mean, reference FPG 100 mg/dL and GFR 90 mL/min): 72.3 g/24 h
- oral bioavailability [13]: > 90%
